Measurements published in ChEMBL document CHEMBL1681731, “Synthesis, in vitro anti-inflammatory and cytotoxic evaluation, and mechanism of action studies of 1-benzoyl-β-carboline and 1-benzoyl-3-carboxy-β-carboline derivatives” (Bioorg Med Chem, 2011).
The source made the active and inactive calls. The rule behind the calls is not given here.

Columns and labels:
RAW264.7 [1] = assay: Antiinflammatory activity against mouse RAW264.7 cells assessed as reduction of lipopolysaccharide/interferon-gamma induced PGE2 production at 10 uM after 18 hrs; assay type: functional; conditions: RAW264.7, 18 h
In short: (§1)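 RAW 264.7 macrophages (passages 9–20) stimulated with LPS/IFN-γ; compound tested at 1, 3 and 10 µM. Supernatant PGE2 measured by competitive EIA: anti-PGE2 antibody plus peroxidase-PGE2 tracer, 1 h RT; TMB/H2O2 30 min; H2SO4 stop; A450. Results given as % inhibition.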

RAW264.7 [2] = assay: Antiinflammatory activity against mouse RAW264.7 cells assessed as reduction of lipopolysaccharide/interferon-gamma induced PGE2 production at 3 uM after 18 hrs; assay type: functional; conditions: RAW264.7, 18 h; in short: as §1
DU-145 = assay: Cytotoxicity activity against human DU145 cells assessed as growth inhibition at 10 ug/ml after 72 hrs sulforhodamine B assay; assay type: functional; conditions: DU-145, 72 h
In short: (§2)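 Cells kept in RPMI-1640/10% FBS with antibiotics at 37 °C, 5% CO2. Trypsinized cells seeded and given compound from DMSO-diluted stock. Incubated 72 h, then fixed with 10% TCA. Stained 10 min with 0.4% sulforhodamine B in 1% HOAc, washed, dye dissolved in 10 mM Trizma. A515 read; growth relative to net protein increase of controls.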

RAW264.7 [3] = assay: Antiinflammatory activity against mouse RAW264.7 cells assessed as reduction of lipopolysaccharide/interferon-gamma induced PGE2 production at 1 uM by EIA; assay type: functional; in short: as §1
A549 = assay: Cytotoxicity activity against human A549 cells assessed as growth inhibition at 10 ug/ml after 72 hrs sulforhodamine B assay; assay type: functional; conditions: A549, 72 h; in short: as §2
[4] = Cytotoxicity against mouse […] cells by MTT assay; assay type: functional
In short: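 Viability of RAW 264.7 cells taken as mitochondrial reduction of MTT to formazan. Formazan read at OD550.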

[5] = Therapeutic index, ratio of CC50 for mouse […] cells to EC50 for inhibition of lipopolysaccharide/interferon-gamma induced nitric oxide production in mouse […] cells; assay type: cell-based; conditions: read-out: TI
[6] = Cytotoxicity activity against human KBVIN cells assessed as growth inhibition at 10 ug/ml after 72 hrs sulforhodamine B assay; assay type: functional; in short: as §2
[7] = Antiinflammatory activity against mouse […] cells assessed as inhibition of lipopolysaccharide/interferon-gamma induced nitric oxide production; assay type: functional, cell-based
In short: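 RAW 264.7 cells in DMEM/10% FCS, passages 9–20. Nitrite induced by LPS (1 µg/mL) plus IFN-γ (50 U/mL) for 18 h with or without compound. Griess reagent (1% sulfanilamide, 0.1% naphthylenediamine in 5% H3PO4) read at OD550. EC50 calculated.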

[8] = Antiinflammatory activity against human neutrophil assessed as inhibition of N-formyl-l-methionyl phenylalanine/cytochalasin B-induced superoxide anion generation by spectrophotometry; assay type: functional, cell-based
In short: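 Ferricytochrome c (0.5 mg/mL) reduction, SOD-inhibitable, with 1 mM Ca2+. Neutrophils (6 × 10^5 cells/mL) equilibrated 2 min at 37 °C, then drug or 0.1% DMSO for 5 min. Cytochalasin B 1 µg/mL preincubation, then 100 nM FMLP for 3 min. A550 monitored continuously with stirring. IC50 computed; mean ± SEM, n = 3.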

KB = assay: Cytotoxicity activity against human KB cells assessed as growth inhibition at 10 ug/ml after 72 hrs sulforhodamine B assay; assay type: functional; in short: as §2
[9] = Antiinflammatory activity against human neutrophil assessed as inhibition of N-formyl-l-methionyl phenylalanine/cytochalasin B-induced elastase release; assay type: functional, cell-based
In short: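 Neutrophils (6 × 10^5/mL) supplemented with 100 µM MeO-Suc-Ala-Ala-Pro-Val-p-nitroanilide, equilibrated 2 min at 37 °C, then given drug or 0.1% DMSO vehicle for 5 min. Activated with 100 nM FMLP plus 0.5 µg/mL cytochalasin B. Absorbance at 405 nm followed continuously. Release expressed as percent of drug-free activated control. IC50 computed; mean ± SEM, n = 3.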

[10] = system: Radical scavenging activity; assay: Antioxidant activity assessed as residual DPPH radical scavenging activity; assay type: functional

| SMILES | inhibition at 10 µM (RAW264.7 [1]) [%] | inhibition at 3 µM (RAW264.7 [2]) [%] | GI50 (DU-145) [µM] | inhibition at 1 µM (RAW264.7 [3]) [%] | GI50 (A549) [µM] | CC50 [4] [µM] | selectivity ratio [5] | GI50 [6] [µM] | EC50 ([7]; Mus musculus, read-out: EC50) [nM] | IC50 [8] [µM] | GI50 (KB) [µM] | IC50 [9] [µM] | Activity [10] | EC50 [7] |
| --- | --- | --- | --- | --- | --- | --- | --- | --- | --- | --- | --- | --- | --- | --- |
| Cc1ccc(C(=O)c2nccc3c2[nH]c2ccccc23)cc1 | 100 | 99 | > 40 | 25 | > 40 | 52.8 | 42 | > 40 | 1260 | > 30 | > 40 | > 30 |  |  |
| COc1ccc(C(=O)c2nc(C(=O)O)cc3c2[nH]c2ccccc23)cc1 |  | 98 | > 40 | 28 | > 40 | 43.1 | 187 | > 40 | 230 | 16.1 | > 40 | 10.4 | inactive |  |
| O=C(c1ccccc1)c1nccc2c1[nH]c1ccccc12 | 82 | 39 | > 40 | 0 | > 40 | 131 | 49 | > 40 | 2670 | > 30 | > 40 | > 30 |  |  |
| COc1ccc(C(=O)c2nccc3c2[nH]c2ccccc23)cc1 | 95 | 95 | > 40 | 0 | > 40 | 83.4 | 18 | > 40 | 4590 | > 30 | > 40 | > 30 |  |  |
| O=C(c1ccc(Br)cc1)c1nccc2c1[nH]c1ccccc12 |  | 100 | > 40 | 98 | > 40 | 149 | 492 | > 40 | 300 | > 30 | > 40 | > 30 |  |  |
| CC(=O)c1nc(C(N)=O)cc2c1[nH]c1ccccc12 [STELLARINES A] | 90 | 90 | > 40 | 0 | > 40 | 19.8 | 21 | > 40 | 920 | 14.5 | > 40 | 5.82 |  |  |
| COc1cccc(C(=O)c2nc(C(=O)O)cc3c2[nH]c2ccccc23)c1 |  |  |  |  |  |  |  |  |  |  |  |  | inactive |  |
| COc1ccccc1C(=O)c1nc(C(=O)O)cc2c1[nH]c1ccccc12 |  |  |  |  |  |  |  |  |  |  |  |  | inactive |  |
| O=c1cc(N2CCOCC2)oc2c(-c3ccccc3)cccc12 [LY-294002] |  |  |  |  |  |  |  |  |  | 1.12 |  | 1.92 |  |  |
| OC(c1ccc(Br)cc1)c1nccc2c1[nH]c1ccccc12 (stereo not given) | 34 | 21 | 13.3 | 0 | 19 | 70.1 | 95 | 14.5 | 740 | 8.84 | 15.9 | 14.2 |  |  |
| CC(=O)O[C@H]1C(=O)[C@@]2(C)[C@H]([C@H](OC(=O)c3ccccc3)[C@]3(O)C[C@H](OC(=O)[C@H](O)[C@@H](NC(=O)c4ccccc4)c4ccccc4)C(C)=C1C3(C)C)[C@]1(OC(C)=O)CO[C@@H]1C[C@@H]2O [PACLITAXEL] |  |  | 0.00555 |  | 0.00558 |  |  | > 1 |  |  | 0.00487 |  |  |  |
| O=C(c1cccc([N+](=O)[O-])c1)c1nccc2c1[nH]c1ccccc12 | 96 | 95 | > 40 | 0 | > 40 | 21.6 | 20 | > 40 | 1060 | 16.6 | > 40 |  |  |  |
| O=C(c1cccc(Br)c1)c1nccc2c1[nH]c1ccccc12 |  | 98 | > 40 | 97 | > 40 | 51.4 | 44 | > 40 | 1160 | > 30 | > 40 | > 30 |  |  |
| O=C(c1ccc([N+](=O)[O-])cc1)c1nccc2c1[nH]c1ccccc12 | 100 | 100 | > 40 | 0 | > 40 | 3.86 | 6 | > 40 | 660 | > 30 | > 40 | > 30 |  |  |
| N=C(N)NN [PIMAGEDINE] | 42 | 21 |  | 8 |  | 358 | 16 |  | 22600 |  |  |  |  |  |
| Cc1cccc(C(=O)c2nc(C(=O)O)cc3c2[nH]c2ccccc23)c1 |  | 100 |  | 98 |  | 16.4 | 34 |  | 470 |  |  |  | inactive |  |
| COc1ccc2c(c1)c(CC(=O)O)c(C)n2C(=O)c1ccc(Cl)cc1 [INDOMETHACIN] |  |  |  |  |  |  |  |  |  | 38.3 |  | 32 |  |  |
| O=C(O)c1cc2c([nH]c3ccccc32)c(C(=O)c2cccc([N+](=O)[O-])c2)n1 |  |  |  |  |  |  |  |  |  |  |  |  | inactive |  |
| COc1ccc(C(O)c2nccc3c2[nH]c2ccccc23)cc1 (stereo not given) | 19 | 0 |  | 0 |  | 1590 | 764 |  | 2080 |  |  |  |  |  |
| OC(c1ccccc1)c1nccc2c1[nH]c1ccccc12 (stereo not given) | 0 | 0 | > 40 | 0 | > 40 | 57.4 | 186 | 22.6 | 310 | 7.88 | > 40 | > 30 |  |  |
| CC(O)c1nccc2c1[nH]c1ccccc12 (stereo not given) | 0 | 0 | > 40 | 0 | > 40 | 0.28 |  | > 40 |  | 9.4 | > 40 | > 30 |  | Not Active |
| O=C(O)c1cc2c([nH]c3ccccc32)c(C(=O)c2ccc(Br)cc2)n1 |  | 100 | > 40 | 98 | > 40 | 10.7 | 20 | > 40 | 530 | 2.28 | > 40 | 1.99 | inactive |  |
| COC(=O)c1cc2c([nH]c3ccccc32)c(C(=O)c2ccc(OC)cc2)n1 |  | 100 | > 40 | 98 | > 40 | 1.95 | 4 | > 40 | 510 | > 30 | > 40 | > 30 |  |  |
| Cc1ccccc1C(=O)c1nccc2c1[nH]c1ccccc12 | 82 | 44 | > 40 | 0 | > 40 |  | > 2000 | > 40 | 2120 | > 30 | > 40 | > 30 |  |  |
| O=C(c1ccccc1Br)c1nccc2c1[nH]c1ccccc12 | 89 | 37 | > 40 | 0 | > 40 | 53.8 | 8 | > 40 | 6970 | > 30 | > 40 | > 30 |  |  |
